Results taken from ChEMBL document CHEMBL1122064, “Synthesis and biological evaluation of 17-[131I]iodo-9-telluraheptadecanoic acid, a potential imaging agent” (J Med Chem, 1982).

Tests used:
Rattus norvegicus [1] = assay: Distribution of radioactivity in blood of Fischer 344 female rat after 7 days of intravenous administration; format: ADME, organism-based; settings: in vivo, 168 h
Method in brief: (§1)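 Female Fischer 344 rats (10-12 weeks, 170-200 g) with food and water ad libitum. The 131I-labelled fatty acid was taken up in ethanol, added dropwise to stirred 6% BSA at 40 °C (final ethanol 10%), filtered, and injected into a lateral tail vein under ether. Rats were CO2-anaesthetised and killed; organs were excised, rinsed, blotted, weighed and Ge(Li)-counted. Results are mean (range) % injected dose/g.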

Rattus norvegicus [2] = assay: Distribution of radioactivity in blood of Fischer 344 female rat after 10 min of intravenous administration; format: ADME, organism-based; settings: in vivo; method in brief: as §1
Rattus norvegicus [3] = assay: Distribution of radioactivity in Thyroid of Fischer 344 female rat after 2 min of intravenous administration; format: ADME, organism-based; settings: in vivo; method in brief: as §1
Rattus norvegicus [4] = assay: Distribution of radioactivity in liver of Fischer 344 female rat after 24 hr of intravenous administration; format: ADME, organism-based; settings: in vivo
Method in brief: (§2)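 Female Fischer 344 rats, 10-12 weeks old, 170-200 g, fed ad libitum. The 131I-labelled fatty acid was dissolved in absolute ethanol, added dropwise to stirred 6% bovine serum albumin at 40 °C (final ethanol 10%), filtered, and injected into a lateral tail vein under ether anaesthesia. Organs were excised, rinsed, blotted and weighed, then counted by Ge(Li) analyzer as percent injected dose/g.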

Rattus norvegicus [5] = assay: Distribution of radioactivity in blood of Fischer 344 female rat after 24 hr of intravenous administration; format: ADME, organism-based; settings: in vivo; method in brief: as §1
Rattus norvegicus [6] = assay: Distribution of radioactivity in Thyroid of Fischer 344 female rat after 30 min of intravenous administration; format: ADME, organism-based; settings: in vivo, 0.5 h; method in brief: as §1
Rattus norvegicus [7] = assay: Distribution of radioactivity in lungs of Fischer 344 female rat after 30 min of intravenous administration; format: ADME, organism-based, Lung; settings: in vivo, 0.5 h
Method in brief: (§3)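 Female Fischer 344 rats, 10-12 weeks, 170-200 g, fed ad libitum. The labelled fatty acid was given in 6% bovine serum albumin via a lateral tail vein under ether anaesthesia. Rats were killed by CO2 anaesthesia and cervical fracture; organs were excised, rinsed, blotted, weighed and counted by Ge(Li) analyzer. Results are mean percent injected dose/g with range.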

Rattus norvegicus [8] = assay: Distribution of radioactivity in lungs of Fischer 344 female rat after 4 days of intravenous administration; format: ADME, organism-based, Lung; settings: in vivo, 96 h; method in brief: as §2
Rattus norvegicus [9] = assay: Distribution of radioactivity in heart of Fischer 344 female rat after 4 day of intravenous administration; format: ADME, organism-based; settings: in vivo, 96 h; method in brief: as §1
Rattus norvegicus [10] = assay: Distribution of radioactivity in liver of Fischer 344 female rat after 60 min of intravenous administration; format: ADME, organism-based; settings: in vivo, 1 h; method in brief: as §3
Rattus norvegicus [11] = assay: Distribution of radioactivity in brain of Fischer 344 female rat after 10 min of intravenous administration; format: ADME, organism-based; settings: in vivo; method in brief: as §1
Rattus norvegicus [12] = assay: Distribution of radioactivity in lungs of Fischer 344 female rat after 6 hr of intravenous administration; format: ADME, organism-based, Lung; settings: in vivo; method in brief: as §2
Rattus norvegicus [13] = assay: Distribution of radioactivity in liver of Fischer 344 female rat after 2 min of intravenous administration; format: ADME, organism-based; settings: in vivo; method in brief: as §2
Rattus norvegicus [14] = assay: Distribution of radioactivity in kidneys of Fischer 344 female rat after 24 hr of intravenous administration; format: ADME, organism-based, Kidney; settings: in vivo; method in brief: as §1
Rattus norvegicus [15] = assay: Distribution of radioactivity in liver of Fischer 344 female rat after 30 min of intravenous administration; format: ADME, organism-based; settings: in vivo, 0.5 h; method in brief: as §3
Rattus norvegicus [16] = assay: Distribution of radioactivity in heart of Fischer 344 female rat after 7 days of intravenous administration; format: ADME, organism-based; settings: in vivo, 168 h; method in brief: as §1
Rattus norvegicus [17] = assay: Distribution of radioactivity in kidneys of Fischer 344 female rat after 30 min of intravenous administration; format: ADME, organism-based, Kidney; settings: in vivo, 0.5 h
Rattus norvegicus [18] = assay: Distribution of radioactivity in heart of Fischer 344 female rat after 6 hr of intravenous administration; format: ADME, organism-based; settings: in vivo; method in brief: as §1
Rattus norvegicus [19] = assay: Distribution of radioactivity in brain of Fischer 344 female rat after 6 hr of intravenous administration; format: ADME, organism-based; settings: in vivo; method in brief: as §1
Rattus norvegicus [20] = assay: Distribution of radioactivity in kidneys of Fischer 344 female rat after 2 min of intravenous administration; format: ADME, organism-based, Kidney; settings: in vivo; method in brief: as §1
Rattus norvegicus [21] = assay: Distribution of radioactivity in brain of Fischer 344 female rat after 30 min of intravenous administration; format: ADME, organism-based; settings: in vivo, 0.5 h; method in brief: as §1
Rattus norvegicus [22] = assay: Distribution of radioactivity in blood of Fischer 344 female rat after 60 min of intravenous administration; format: ADME, organism-based; settings: in vivo, 1 h
Rattus norvegicus [23] = assay: Distribution of radioactivity in heart of Fischer 344 female rat after 30 min of intravenous administration; format: ADME, organism-based; settings: in vivo, 0.5 h
Rattus norvegicus [24] = assay: Distribution of radioactivity in Thyroid of Fischer 344 female rat after 7 days of intravenous administration; format: ADME, organism-based; settings: in vivo, 168 h; method in brief: as §1
Rattus norvegicus [25] = assay: Distribution of radioactivity in lungs of Fischer 344 female rat after 10 min of intravenous administration; format: ADME, organism-based, Lung; settings: in vivo; method in brief: as §2
Rattus norvegicus [26] = assay: Distribution of radioactivity in Thyroid of Fischer 344 female rat after 6 hr of intravenous administration; format: ADME, organism-based; settings: in vivo; method in brief: as §1
Rattus norvegicus [27] = assay: Distribution of radioactivity in heart of Fischer 344 female rat after 10 min of intravenous administration; format: ADME, organism-based; settings: in vivo; method in brief: as §1
Rattus norvegicus [28] = assay: Distribution of radioactivity in heart of Fischer 344 female rat after 24 hr of intravenous administration; format: ADME, organism-based; settings: in vivo; method in brief: as §1
Rattus norvegicus [29] = assay: Distribution of radioactivity in kidneys of Fischer 344 female rat after 60 min of intravenous administration; format: ADME, organism-based, Kidney; settings: in vivo, 1 h
Rattus norvegicus [30] = assay: Distribution of radioactivity in lungs of Fischer 344 female rat after 2 min of intravenous administration; format: ADME, organism-based, Lung; settings: in vivo; method in brief: as §2
Rattus norvegicus [31] = assay: Distribution of radioactivity in kidneys of Fischer 344 female rat after 2 hr of intravenous administration; format: ADME, organism-based, Kidney; settings: in vivo; method in brief: as §1
Rattus norvegicus [32] = assay: Distribution of radioactivity in brain of Fischer 344 female rat after 24 hr of intravenous administration; format: ADME, organism-based; settings: in vivo; method in brief: as §1

**Q.** Which results are given for `O=C(O)CCCCCCCC[Te]CCCCCCCC[131I]`?
**A.** Distribution of radioactivity (Rattus norvegicus [1]): 0.009 dose g-1; Distribution of radioactivity (Rattus norvegicus [2]): 0.88 dose g-1; Distribution of radioactivity (Rattus norvegicus [3]): 6.27 dose g-1; Distribution of radioactivity (Rattus norvegicus [4]): 0.13 dose g-1; Distribution of radioactivity (Rattus norvegicus [5]): 0.08 dose g-1; Distribution of radioactivity (Rattus norvegicus [6]): 41.9 dose g-1; Distribution of radioactivity (Rattus norvegicus [7]): 0.85 dose g-1; Distribution of radioactivity (Rattus norvegicus [8]): 0.06 dose g-1; Distribution of radioactivity (Rattus norvegicus [9]): 0.04 dose g-1; Distribution of radioactivity (Rattus norvegicus [10]): 1.16 dose g-1; Distribution of radioactivity (Rattus norvegicus [11]): 0.11 dose g-1; Distribution of radioactivity (Rattus norvegicus [12]): 0.48 dose g-1; Distribution of radioactivity (Rattus norvegicus [13]): 3.71 dose g-1; Distribution of radioactivity (Rattus norvegicus [14]): 0.08 dose g-1; Distribution of radioactivity (Rattus norvegicus [15]): 1.75 dose g-1; Distribution of radioactivity (Rattus norvegicus [16]): 0.016 dose g-1; Distribution of radioactivity (Rattus norvegicus [17]): 0.8 dose g-1; Distribution of radioactivity (Rattus norvegicus [18]): 0.57 dose g-1; Distribution of radioactivity (Rattus norvegicus [19]): 0.03 dose g-1; Distribution of radioactivity (Rattus norvegicus [20]): 1.36 dose g-1; Distribution of radioactivity (Rattus norvegicus [21]): 0.06 dose g-1; Distribution of radioactivity (Rattus norvegicus [22]): 0.64 dose g-1; Distribution of radioactivity (Rattus norvegicus [23]): 1.78 dose g-1; Distribution of radioactivity (Rattus norvegicus [24]): 203 dose g-1; Distribution of radioactivity (Rattus norvegicus [25]): 1.11 dose g-1; Distribution of radioactivity (Rattus norvegicus [26]): 184 dose g-1; Distribution of radioactivity (Rattus norvegicus [27]): 2.01 dose g-1; Distribution of radioactivity (Rattus norvegicus [28]): 0.11 dose g-1; Distribution of radioactivity (Rattus norvegicus [29]): 0.68 dose g-1; Distribution of radioactivity (Rattus norvegicus [30]): 1.4 dose g-1; Distribution of radioactivity (Rattus norvegicus [31]): 0.54 dose g-1; Distribution of radioactivity (Rattus norvegicus [32]): 0.03 dose g-1
